The values below come from ChEMBL document CHEMBL4342481, “Spiro-oxindole Piperidines and 3-(Azetidin-3-yl)-1H-benzimidazol-2-ones as mGlu2 Receptor PAMs” (ACS Med Chem Lett, 2020).

A short description of data set [1]: Positive allosteric modulation of mGlu2 receptor in CHO cell membranes preincubated for 30 mins in presence of 4 uM glutamate followed by [35S]GTPgammaS addition and measured after 30 mins by scintillation counting analysis. Details: species or system Cricetulus griseus. The gist of the method: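 No absolute EC50 was given where the concentration–response curve reached no clear upper plateau.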
(GTPγS resists hydrolysis and so accumulates on activated G proteins.)

The test system of data set [2] is CHO. The data set can be described thus: Positive allosteric modulation of mGlu2 receptor in CHO cell membranes preincubated for 30 mins in presence of 4 uM glutamate followed by [35S]GTPgammaS addition and measured after 30 mins by scintillation counting analysis relative to control. As to conditions: Cricetulus griseus. The gist of the method: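 EMAX is the % response, given as the median of at least two experiments with standard deviation.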

Data set [3] concerns CHO. The data set can be described thus: Positive allosteric modulation of mGlu2 receptor in CHO cell membranes at 1 uM preincubated for 30 mins in presence of 4 uM glutamate followed by [35S]GTPgammaS addition and measured after 30 mins by scintillation counting analysis. As to conditions: Cricetulus griseus.
Data set [4] is described as follows: Stability in human liver microsomes assessed as percentage of compound metabolized at 5 uM after 15 mins. The data set is classed as ADME, Microsome. The conditions noted are these: for metabolised at 0.25 h, 5 µM: liver microsomes, read-out: Drug metabolism.
Data set [5] is described as follows: Stability in rat liver microsomes assessed as percentage of compound metabolized at 5 uM after 15 mins. The format is ADME, Microsome. As to conditions: for metabolised at 0.25 h, 5 µM: liver microsomes, read-out: Drug metabolism.
Data set [6] is described as follows: Brain to plasma permeability coefficient, Kp in Sprague-Dawley rat at 30 mg/kg, po after 2 hrs. The format is ADME, organism-based. The gist of the method:
(§1)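 Single oral dose to male Sprague–Dawley rats (n = 1), given as a suspension in 20% HP-β-CD at pH 7, at 10 or 30 mg/kg. Plasma (ng/mL) and brain (ng/g) levels were taken at 2 and 4 h. Kp is the brain/plasma partition coefficient at 2 h.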

Data set [7] in a line: Drug level in Sprague-Dawley rat plasma at 30 mg/kg, po after 2 hrs. The data set is classed as ADME, organism-based. The gist of the method:
as §1

Data set [8] can be described thus: Drug level in Sprague-Dawley rat plasma at 30 mg/kg, po after 4 hrs. The format is ADME, organism-based. The gist of the method:
as §1

Data set [9] is described as follows: Drug concentration in Sprague-Dawley rat brain at 30 mg/kg, po after 2 hrs. The format is ADME, organism-based. As to conditions: read-out: Drug uptake. The gist of the method:
as §1

Data set [10] is described as follows: Drug concentration in Sprague-Dawley rat brain at 30 mg/kg, po after 4 hrs. As to conditions: read-out: Drug uptake. The data set is classed as ADME, organism-based. The gist of the method:
as §1

Data set [11] deals with MDR1. The data set can be described thus: Efflux ratio of permeability in pig LLC-PK1 cells transfected with MDR1. The format is ADME, cell-based, Sus scrofa.
The test system of data set [12] is MDR1. The data set can be described thus: Permeability in pig LLC-PK1 cells transfected with MDR1 gene. The data set is classed as ADME, cell-based, Sus scrofa. The conditions noted are these: read-out: permeability.
Data set [13] can be described thus: Brain to plasma permeability coefficient, Kp in Sprague-Dawley rat at 10 mg/kg, po after 2 hrs. The format is ADME, organism-based. The gist of the method:
as §1

A short description of data set [14]: Drug level in Sprague-Dawley rat plasma at 10 mg/kg, po after 2 hrs. The format is ADME, organism-based. The gist of the method:
as §1

Data set [15] can be described thus: Drug level in Sprague-Dawley rat plasma at 10 mg/kg, po after 4 hrs. The format is ADME, organism-based. The gist of the method: as §1
A short description of data set [16]: Drug concentration in Sprague-Dawley rat brain at 10 mg/kg, po after 2 hrs. The data set is classed as ADME, organism-based. The conditions noted are these: read-out: Drug uptake. The gist of the method: as §1
Data set [17] is described as follows: Drug concentration in Sprague-Dawley rat brain at 10 mg/kg, po after 4 hrs. The conditions noted are these: for concentration at 4 h: Sprague-Dawley, brain, read-out: Drug uptake. The data set is classed as ADME, organism-based. The gist of the method: as §1
The target in data set [18] is Adenosine receptor A2b (Homo sapiens) (UniProt P29275). In words: Displacement of radioligand from human adenosine A2B receptor.
Where [19] appears, read: microsomes, 0.25 h, 5 µM, BLD = below limit of detection.

Chain of Adenosine receptor A2b (Homo sapiens) (P29275 whole entry, looked up): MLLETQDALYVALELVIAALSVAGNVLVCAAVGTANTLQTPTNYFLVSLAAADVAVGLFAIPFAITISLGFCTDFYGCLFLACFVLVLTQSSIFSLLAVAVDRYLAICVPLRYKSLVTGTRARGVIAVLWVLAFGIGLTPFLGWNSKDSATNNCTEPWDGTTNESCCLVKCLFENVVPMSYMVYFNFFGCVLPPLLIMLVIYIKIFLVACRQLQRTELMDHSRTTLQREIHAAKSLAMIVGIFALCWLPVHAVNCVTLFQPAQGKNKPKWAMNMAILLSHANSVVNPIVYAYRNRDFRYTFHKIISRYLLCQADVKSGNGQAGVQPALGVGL

For `FC(F)(F)c1cccc(C2CCN(c3ccc(Cl)nn3)CC2)c1`, the EC50 (usually the midpoint of the concentration-response curve) in data set [1] came to 2290 nM. Further, in data set [2], the Emax (as a rule, the size of the effect at its maximum, as opposed to the concentration needed) came to 128%.
Turning to `O=C1Nc2ccc(Br)cc2C12CCN(c1cccnn1)CC2`, the Emax in data set [2] worked out at 141%. The Activity in [3] worked out at 7%.
For `O=C1Nc2ccc(C3CC3)cc2C12CCN(c1ccc(Cl)nn1)CC2`, the EC50 in data set [1] was 630 nM. In data set [2], the Emax stood at 169%. Further, the Activity in data set [3] was 105%. The metabolised at 0.25 h, 5 µM was determined as 45% in data set [4] and 100% in [5].
In the same order, the values of `CCNc1cc(N2CCC3(CC2)C(=O)Nc2ccc(Br)cc23)nnc1Cl` are 240 nM, 394%, 263%, 8% and 65%.
`CCOc1nc(N2CC(n3c(=O)[nH]c4cc(C(F)(F)F)ccc43)C2)ncc1Cl`: the EC50 in data set [1] is 150 nM. Besides, the maximal response (Emax) in [2] was determined as 220%. Besides, the Drug metabolism result in data set [4] (setting [19]) and in data set [5] (setting [19]) was “Bld” each time.
Consider `O=C1Nc2ccc(Br)cc2C12CCN(c1ccc(Cl)nn1)CC2`, for which the EC50 in data set [1] amounted to 1020 nM. In [2], the Emax was found to be 232%. The Activity in [3] worked out at 100%. The metabolised at 0.25 h, 5 µM in [4] was determined as 8%; in data set [5], 25%.
`Cc1ccc(N2CCC3(CC2)C(=O)Nc2ccc(Br)cc23)nn1`: in [2], the Emax is 228%. In addition, in data set [3], the Activity was found to be 36%. Also, the metabolised at 0.25 h, 5 µM was 17% in data set [4] and 69% in data set [5].
Regarding `O=C1Nc2ccc(F)cc2C12CCN(c1ccc(Cl)nn1)CC2`, the Emax in [2] was determined as 184%. In data set [3], the Activity worked out at 31%. Also, the metabolised at 0.25 h, 5 µM in data set [4] turned out to be 11%; in data set [5], 57%.
Consider `CCOc1cc(N2CC(n3c(=O)[nH]c4cc(C(F)(F)F)ccc43)C2)ncc1Cl`, for which the Kp (in general, the ratio of the level in a tissue or fluid to that in plasma or blood) at 2 h in data set [6] came to 0.14. For the same molecule, the EC50 in data set [1] amounted to 80 nM. Also, the Emax in data set [2] came out at 218%. Also, the metabolised at 0.25 h, 5 µM was 4% in [4] and 12% in data set [5]. Also, the concentration at 2 h came to 2660 ng/mL in [7] and 371 ng/g in [9]. In addition, the figures for the concentration at 4 h in data set [8] and in data set [10] were 5090 ng/mL and 996 ng/g, respectively. Moreover, in data set [11], the efflux ratio – broadly, the permeability from basolateral to apical divided by that in the opposite direction, in the common usage – amounted to 1.24. Moreover, the Papp in data set [12] was 9 ×10⁻⁶ cm/s.
For the molecule `O=C1Nc2ccc(Br)cc2C12CCN(c1ccc(C(F)(F)F)nn1)CC2`, the EC50 in [1] came to 400 nM. Also, in [2], the Emax came to 53%. In addition, the Activity in data set [3] was found to be 46%. Besides, the metabolised at 0.25 h, 5 µM in data set [4] worked out at 4%; in data set [5], 20%.
As to `CCNc1cc(N2CC(n3c(=O)[nH]c4ccccc43)C2)nnc1Cl`, the Kp at 2 h in [6] amounted to 0.03. Moreover, the EC50 in data set [1] came to 280 nM. Moreover, in data set [2], the Emax is 291%. Further, the metabolised at 0.25 h, 5 µM in [4] came to 0%; in data set [5], 23%. Further, the concentration at 2 h is 1480 ng/mL in data set [7] and 48 ng/g in data set [9]. Further, the concentration at 4 h in data set [8] stood at 842 ng/mL; in [10], 31 ng/g.
For the molecule `O=C1Nc2cccc(Br)c2C12CCN(c1ccc(Cl)nn1)CC2`, the Emax in data set [2] was found to be 108%. Moreover, in data set [3], the Activity was found to be 31%.
The molecule `CCOc1cc(N2CCC3(CC2)C(=O)Nc2ccc(Br)cc23)nnc1Cl` displayed a Kp at 2 h in [13] of 0.37. Also, the EC50 in data set [1] is 210 nM. For the same molecule, the Emax in data set [2] was determined as 380%. In addition, the Activity in [3] is 203%. For the same molecule, the metabolised at 0.25 h, 5 µM in data set [4] came to 11%; in data set [5], 58%. In addition, the concentration at 2 h turned out to be 49 ng/mL in data set [14] and 18 ng/g in data set [16]. This molecule also returned a concentration at 4 h in data set [15] of 17 ng/mL. In addition, the Drug uptake result in data set [17] (in vivo, 4 h, BLD = below limit of detection) is on record as “Bld”.
Turning to `CCNc1cc(N2CC(n3c(=O)[nH]c4ccccc43)C2)ncc1Cl`, the EC50 in data set [1] is 120 nM. Besides, the Emax in [2] worked out at 381%. In addition, the metabolised at 0.25 h, 5 µM in data set [4] was determined as 27%; in [5], 88%.
On to `CCOc1ccc(N2CCC3(CC2)C(=O)Nc2ccc(Br)cc23)nn1`, for which the EC50 in data set [1] was over 10000 nM. In addition, the Emax in data set [2] was 52%. Besides, in data set [3], the Activity amounted to 5%. In addition, the figures for the metabolised at 0.25 h, 5 µM in [4] and in data set [5] were 7% and 31%, respectively.
In the same order, the values of `O=C1Nc2ccc(Cl)cc2C12CCN(c1ccc(Cl)nn1)CC2` are 1000 nM, 187%, 80%, 8% and 76%.
In data set [13], `CCOc1cc(N2CCC3(CC2)C(=O)Nc2ccc(Br)cc23)nnc1C(F)(F)F` had a partition ratio (Kp) at 2 h of 1.4. For the same molecule, in data set [1], the EC50 was 130 nM. Further, the Emax in [2] worked out at 216%. The Activity in data set [3] amounted to 160%. Also, the metabolised at 0.25 h, 5 µM in data set [4] turned out to be 9%; in data set [5], 43%. Besides, the concentration at 2 h is 260 ng/mL in data set [14] and 310 ng/g in [16]. In addition, the concentration at 4 h was 220 ng/mL in [15] and 290 ng/g in data set [17]. For the same molecule, the IC50 – broadly, the midpoint of a concentration-inhibition curve – in data set [18] came out at 790 nM.
On to `O=C1Nc2ccccc2C12CCN(c1ccc(Cl)nn1)CC2`, for which the Emax in data set [2] turned out to be 217%. For the same molecule, the Activity in data set [3] is 24%. Also, the metabolised at 0.25 h, 5 µM in [4] amounted to 45%; in [5], 95%.
On to `CCOc1cc(N2CC(n3c(=O)[nH]c4ccccc43)C2)ncc1Cl`, for which the Kp at 2 h in data set [6] came out at 0.36. For the same molecule, the EC50 in data set [1] turned out to be 270 nM. In addition, in data set [2], the Emax was 259%. Also, the metabolised at 0.25 h, 5 µM turned out to be 15% in [4] and 46% in [5]. Moreover, the results for the concentration at 2 h in data set [7] and in data set [9] were 5770 ng/mL and 2050 ng/g, respectively. Besides, the concentration at 4 h in data set [8] worked out at 5780 ng/mL; in [10], 2370 ng/g. For the same molecule, the efflux ratio in [11] worked out at 1.18. Moreover, the Papp in data set [12] came out at 13 ×10⁻⁶ cm/s.
As for `CCNc1cc(N2CC(n3c(=O)[nH]c4ccc(Br)cc43)C2)nnc1Cl`, the Kp at 2 h in data set [13] turned out to be 0.07. The EC50 in data set [1] was determined as 230 nM. For the same molecule, the maximal effect (Emax) in data set [2] came to 241%. The metabolised at 0.25 h, 5 µM was found to be 9% in data set [4] and 26% in data set [5]. Besides, the values for the concentration at 2 h in data set [14] and in data set [16] were 254 ng/mL and 18 ng/g, respectively. Besides, the concentration at 4 h worked out at 416 ng/mL in data set [15] and 18 ng/g in [17].
Consider `O=C1Nc2cc(Br)ccc2C12CCN(c1ccc(Cl)nn1)CC2`, for which the Emax in [2] worked out at 183%. Moreover, the Activity in [3] was 76%.
`CC(C)(C)OC(=O)N1CCC2(CC1)C(=O)Nc1ccc(Br)cc12`: in [1], the EC50 was 10000 nM. The Emax in data set [2] amounted to 120%.
Take `O=C1Nc2c(Br)cccc2C12CCN(c1ccc(Cl)nn1)CC2`: in [1], the EC50 turned out to be 3090 nM. Besides, in data set [2], the Emax was determined as 65%. Besides, the Activity in data set [3] is 9%.
